TRPC4 inh – inhibitors of mouse TRPC4 channel; Q9QUQ5; HEK293 TRPC4beta/mu-opioid, DAMGO-evoked Fluo4 calcium flux; active compounds read low; B-score at 10 µM; 300,000 compounds, 0.39% hits;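 active means B-score over 3 SD under the library average, no early fluorescence shift, positive overall ratio signal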
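Assay system – HEK293 line stably carrying TRPC4beta and mu-opioid receptor · Doses – single dose · Detection – Fluo4 calcium-dye fluorescence, kinetic read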
TRPC4 potent – allosterically enhances the mouse TRPC4 cation channel. Q9QUQ5. HEK293 TRPC4beta/mu-opioid, DAMGO EC20, Fluo-4 Ca2+ flux; active compounds read high. B-score at 10 µM. 310,000 compounds, 0.42% hits;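 active means B-score of calcium response area above 5 SD of library B-scores, with initial fluorescence ratio within 5 SD of library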
TRPC6 act – activates the mouse TRPC6 cation channel; Q61143; HEK293-TRPC6 membrane potential dye fluorescence; active compounds read high; B-score at 10 µM; 310,000 compounds, 0.13% hits;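 active means B-score of the integrated fluorescence ratio above library mean plus 3 SD, and starting fluorescence ratio within library mean plus 5 SD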;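 further: higher score means more depolarization so channel activation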
Target sequence (Q61143 whole entry, looked up): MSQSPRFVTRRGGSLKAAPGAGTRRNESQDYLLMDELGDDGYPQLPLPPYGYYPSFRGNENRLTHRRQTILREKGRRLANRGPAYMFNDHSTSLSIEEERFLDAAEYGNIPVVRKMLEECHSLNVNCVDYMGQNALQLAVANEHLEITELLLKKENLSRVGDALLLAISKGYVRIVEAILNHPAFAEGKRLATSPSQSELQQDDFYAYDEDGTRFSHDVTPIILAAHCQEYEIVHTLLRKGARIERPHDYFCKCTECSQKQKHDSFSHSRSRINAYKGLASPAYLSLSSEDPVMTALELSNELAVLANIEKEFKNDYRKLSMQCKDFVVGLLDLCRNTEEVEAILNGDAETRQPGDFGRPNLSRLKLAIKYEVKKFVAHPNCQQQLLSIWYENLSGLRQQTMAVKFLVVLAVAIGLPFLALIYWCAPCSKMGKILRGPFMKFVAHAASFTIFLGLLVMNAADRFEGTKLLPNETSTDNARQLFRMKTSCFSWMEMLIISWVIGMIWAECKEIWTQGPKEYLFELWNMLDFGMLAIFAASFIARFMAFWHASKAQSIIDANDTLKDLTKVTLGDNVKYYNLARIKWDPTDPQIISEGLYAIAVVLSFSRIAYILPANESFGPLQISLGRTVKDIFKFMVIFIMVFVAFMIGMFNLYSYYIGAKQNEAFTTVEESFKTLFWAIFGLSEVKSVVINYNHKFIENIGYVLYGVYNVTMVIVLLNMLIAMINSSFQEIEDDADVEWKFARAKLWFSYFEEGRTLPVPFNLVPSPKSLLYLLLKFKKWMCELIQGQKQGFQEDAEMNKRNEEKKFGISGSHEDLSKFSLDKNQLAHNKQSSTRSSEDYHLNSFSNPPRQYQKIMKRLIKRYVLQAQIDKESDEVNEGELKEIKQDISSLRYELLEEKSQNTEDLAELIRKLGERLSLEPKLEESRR
TRPC6 inh – mouse TRPC6 channel inhibition. B-score at 10 µM. HEK293-TRPC6, membrane potential dye, ACh-evoked depolarization; active compounds read low. Q61143. 310,000 compounds, 1.1% hits;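 active means B-score under library mean minus 3 SD, initial fluorescence not abnormally high, positive integrated signal ratio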;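 further: B-score derived from integrated fluorescence ratio over the kinetic read; more negative B-score means stronger inhibition of depolarization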
TRPC4 agonist – TRPC4 (mouse) channel activation; B-score at 10 µM; HEK293 TRPC4beta/mu-opioid, Fluo4 calcium fluorescence; active compounds read high; Q9QUQ5; 310,000 compounds, 0.49% hits;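 active means B-score above 5 SD of library B-scores, and initial fluorescence ratio not above library mean plus 5 SD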;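 further: positive B-score marks a calcium rise read as TRPC4 activation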
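Material: TRPC4beta and mu-opioid receptor HEK293 stable cells | Incubation: 45 min room-temperature Fluo4 loading, 110 s read | Detection: Kinetic Fluo4 calcium fluorescence | Measure: Integrated baseline-normalised fluorescence ratio, converted to per-well B score | Benchmarks: Low control buffer alone, high control maximal DAMGO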
TRPC4 spec 2 – mouse TRPC4 off-target activity of TRPC6 inhibitors, second screen | shares compounds with TRPC6 inh | HEK293 TRPC4/MOR, membrane potential dye fluorescence; channel activated by saturating DAMGO dose | inhibition, % at 10 µM | 920 compounds, 42% hits | AID 2776;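 active means compounds whose fluorescence signal differed from control wells by over 3 SD, either direction, in both duplicate plates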
TRPC4 spec – tests whether TRPC6 inhibitors also affect mouse TRPC4; activity change, negative = inhibition, % at 10 µM; shares compounds with TRPC6 inh; HEK293 TRPC4/mu-opioid, membrane potential fluorescence; 920 compounds, 61% hits;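 active means rise or fall in signal beyond 3 SD of buffer-only wells in both replicate plates, either sign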;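 further: integrated kinetic ratio of fluorescence range over baseline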
HEK293 MPD ctr 2-1 – parental HEK293 nonspecific activity of TRPC6 inhibitors, second screen | signal change vs control, % at 10 µM | 920 compounds, 31% hits | shares compounds with TRPC6 inh | parental HEK293 membrane potential dye fluorescence; maximal acetylcholine challenge after compound addition;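 active means membrane potential signal moving either way by over 3 SD of the maximum-effect control, in both duplicate plates, meaning non-specific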
HEK293 MPD ctr-1 – parental HEK293 nonspecific activity of TRPC6 inhibitors. shares compounds with TRPC6 inh. parental HEK293 membrane potential dye fluorescence. membrane potential signal change, % at 10 µM. 920 compounds, 60% hits. AID 2780;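 active means membrane potential signal shifting up or down by more than 3 SD of buffer-only wells, on both duplicate plates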
HEK293 MPD ctr-2 – parental HEK293 nonspecific activity of TRPC6 modulators | shares compounds with TRPC6 inh | membrane potential dye fluorescence | membrane potential signal change, % at 10 µM | 2,400 compounds, 51% hits;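 active means membrane potential signal moves up or down beyond 5 SD from buffer-only wells, on both duplicate plates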
HEK293 MPD ctr 2-2 – second check of TRPC6 modulator effects in parental HEK293 cells. inhibition, % at 10 µM. AID 488926. membrane potential dye fluorescence; after compound, maximal acetylcholine stimulation. shares compounds with TRPC6 inh. 2,400 compounds, 14% hits;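 active means membrane potential signal drops by more than 5 SD from the mean control signal, in both duplicate plates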
TRPC4/MOR mod – tests whether TRPC6 modulators also affect mouse TRPC4 | shares compounds with TRPC6 inh | HEK293 TRPC4/mu-opioid, membrane potential fluorescence | percent change from control (negative = decrease, positive = increase), % at 10 µM | 2,400 compounds, 69% hits | AID 488927;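 active means membrane potential signal moved up or down beyond 5 SD of buffer control wells, in both duplicate plates, actives on both sides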
TRPC4 ctr inh 2 – second selectivity test of TRPC6 modulators against mouse TRPC4 | shares compounds with TRPC6 inh | HEK293 TRPC4/mu-opioid, membrane potential dye fluorescence; stimulated with maximal-effect DAMGO | inhibition, % at 10 µM | 2,400 compounds, 55% hits | AID 488928;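 active means drop in membrane potential signal beyond 5 SD of the control wells in both duplicate plates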;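 further: TRPC4 counter screen for TRPC6 hits run under conditions tuned for TRPC6 not TRPC4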
TRPC6 inh conf – mouse TRPC6 inhibitor confirmation; shares compounds with TRPC6 inh; HEK293-TRPC6, membrane potential dye, ACh-evoked depolarization; inhibition, % at 10 µM; 3,300 compounds, 43% hits; AID 488960;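 active means fluorescence ratio falls more than 5 SD below the full-stimulation control mean, in both duplicate runs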;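 further: integrated fluorescence ratio of peak minus minimum over baseline after agonist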
TRPC6 act conf – confirmation of mouse TRPC6 activators; activation, % at 10 µM; shares compounds with TRPC6 inh; 2,800 compounds, 11% hits; HEK293-TRPC6 membrane potential dye fluorescence, FDSS;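 active means ratio signal rise beyond 5 SD above unstimulated control wells' mean, seen in both duplicate runs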
Each line names hits and unclear results; the compound was inactive in the other large screens (follow-up assays come after a bar, where shown). The list is not random: actives were taken first. Their share in the collection is about 2.3%.

COc1cccc(CNC23CC4CC(CC(C4)C2)C3)c1OCc1ccccc1	TRPC6 act 15.3, TRPC6 inh -7.85 | HEK293 MPD ctr-2 752.5% | HEK293 MPD ctr 2-2 inactive | TRPC4/MOR mod 147.0% | TRPC4 ctr inh 2 80.0% | TRPC6 inh conf 77.5% | TRPC6 act conf 241.0%
O=C1C(=O)N(C/C=C/c2ccccc2)c2ccccc21	none
COc1ccc(NC(=S)NNc2ccc([N+](=O)[O-])cc2S(=O)(=O)Nc2ccc(C)cc2C)cc1	TRPC6 inh -6.78 | TRPC4 spec 2 inactive | TRPC4 spec inactive | HEK293 MPD ctr 2-1 inactive | HEK293 MPD ctr-1 inactive | TRPC6 inh conf inactive | TRPC6 act conf inactive
COc1cc(/C=C(/C#N)C(=O)NC(C)c2ccccc2)cc(OC)c1O (stereo unspecified)	TRPC6 inh -5.3 | HEK293 MPD ctr-2 415% | HEK293 MPD ctr 2-2 inactive | TRPC4/MOR mod 48% | TRPC4 ctr inh 2 29% | TRPC6 inh conf 51%
COc1ccc(-c2csc(NC(=O)CCCc3nc4ccccc4c(=O)[nH]3)n2)cc1OC	TRPC6 inh -5.25 | HEK293 MPD ctr-2 inactive | HEK293 MPD ctr 2-2 inactive | TRPC4/MOR mod 14.5% | TRPC4 ctr inh 2 inactive | TRPC6 inh conf inactive
O=C(NCc1cccc(Cl)c1)c1ccc(CS(=O)Cc2ccc(Cl)cc2)o1 (stereo unspecified)	none
CC(C)(O)C#Cc1ccc(CN2CCN(C3CCCCC3)C(CCO)C2)s1 (stereo unspecified)	TRPC6 inh -7.39 | TRPC4 spec 2 inactive | TRPC4 spec inactive | HEK293 MPD ctr 2-1 inactive | HEK293 MPD ctr-1 inactive | TRPC6 inh conf inactive | TRPC6 act conf inactive
Cc1nn(CC(=O)NCCCN2CC(C)CC(C)C2)c(=O)c2cccn12 (stereo unspecified)	none
CCOC(=O)c1c(NC(=O)CC)sc2c1CCN(Cc1ccccc1)C2	none
Cc1ccc(-c2c[n+](Cc3cccc(Cl)c3)c3n2CCC3)cc1	TRPC4 inh -6, TRPC6 inh -5.13 | HEK293 MPD ctr-2 -147.0% | HEK293 MPD ctr 2-2 inactive | TRPC4/MOR mod -23.5% | TRPC4 ctr inh 2 83.5% | TRPC6 inh conf inactive | TRPC6 act conf inactive
Cc1cccc(C)c1Nc1c(-c2ccc(N3CCOCC3)cc2)nc2cnccn12	TRPC6 inh -8.3 | HEK293 MPD ctr-2 -236% | HEK293 MPD ctr 2-2 inactive | TRPC4/MOR mod -42% | TRPC4 ctr inh 2 92% | TRPC6 inh conf 75% | TRPC6 act conf inactive
Cc1ccccc1NC(=O)Cc1nnc(N)s1	none
COc1ccccc1CNC(=O)[C@H](C)NC(=O)C1CCN(C(=O)[C@@H](N)C(C)C)CC1	none
COc1ccc(C(CNC(=O)c2ccc(Cl)c(NC(=O)c3cccs3)c2)N2CCCC2)cc1 (stereo unspecified)	TRPC6 inh -6.05 | HEK293 MPD ctr-2 105.5% | HEK293 MPD ctr 2-2 inactive | TRPC4/MOR mod inactive | TRPC4 ctr inh 2 63.5% | TRPC6 inh conf 42.5%
NS(=O)(=O)c1ccc(CCNC(=O)COC(=O)/C=C/c2ccc(Cl)cc2)cc1	TRPC6 inh -5.4 | HEK293 MPD ctr-2 inactive | HEK293 MPD ctr 2-2 inactive | TRPC4/MOR mod inactive | TRPC4 ctr inh 2 inactive | TRPC6 inh conf inactive | TRPC6 act conf inactive
CCCc1cc(=O)oc2c(C)c(OCC(=O)NCCCn3ccnc3)ccc12	TRPC6 inh -5.8 | HEK293 MPD ctr-2 -136% | HEK293 MPD ctr 2-2 inactive | TRPC4/MOR mod -20% | TRPC4 ctr inh 2 inactive | TRPC6 inh conf inactive | TRPC6 act conf inactive
COc1cc(/C=C/C(=O)O)cc(S(=O)(=O)Nc2ccc3c(c2)CCC3)c1OC	none
Cc1ccc(-c2c[n+](CC(=O)N3c4ccccc4Sc4ccccc43)c3n2CCC3)cc1	TRPC6 inh -5.9 | HEK293 MPD ctr-2 inactive | HEK293 MPD ctr 2-2 inactive | TRPC4/MOR mod -14% | TRPC4 ctr inh 2 inactive | TRPC6 inh conf 71% | TRPC6 act conf inactive
CCCCC1CCC(C(=O)N(CC(C)C)c2c(N)n(Cc3ccccc3)c(=O)[nH]c2=O)CC1 (stereo unspecified)	none
COc1ccc(C(CNC(=O)Cc2ccccc2Cl)N2CCCCC2)cc1 (stereo unspecified)	none
Cc1ccc(C2C(C#N)=C(N)Oc3cc(N)ccc32)cc1 (stereo unspecified)	TRPC6 act 13 | HEK293 MPD ctr-2 inactive | HEK293 MPD ctr 2-2 inactive | TRPC4/MOR mod inactive | TRPC4 ctr inh 2 inactive | TRPC6 inh conf inactive | TRPC6 act conf inactive
Nc1c2c(nc3ccn(-c4ccccc4)c(=O)c13)CCCCC2	TRPC6 inh -5.36 | HEK293 MPD ctr-2 -151.0% | HEK293 MPD ctr 2-2 inactive | TRPC4/MOR mod -28.5% | TRPC4 ctr inh 2 37.5% | TRPC6 inh conf inactive | TRPC6 act conf inactive
Cc1cccn2c(=O)c3cc(C(=O)NC4CCCC4)c(=N)n(CC4CCCO4)c3nc12 (stereo unspecified)	TRPC6 inh -5.8 | HEK293 MPD ctr-2 inactive | HEK293 MPD ctr 2-2 inactive | TRPC4/MOR mod inactive | TRPC4 ctr inh 2 32% | TRPC6 inh conf inactive | TRPC6 act conf inactive
CCOCCCn1c(=S)[nH]c2cc(C(=O)NCCc3ccccc3)ccc2c1=O	none
CC(C)n1nnc(-c2ccc(OCc3ccccc3F)cc2)n1	none
CCN(CC)C(=O)C1CCN(C(=O)c2oc3ccc(C)cc3c2C)CC1	none
O=c1cc(-c2ccccc2)nc(SCCOc2ccccc2Cl)[nH]1	none
Cc1ccc(C[n+]2cc(-c3ccc(Cl)cc3)n3c2CCC3)cc1	TRPC4 inh -7, TRPC6 inh -5.61 | HEK293 MPD ctr-2 -96.5% | HEK293 MPD ctr 2-2 inactive | TRPC4/MOR mod -17.5% | TRPC4 ctr inh 2 30.0% | TRPC6 inh conf inactive | TRPC6 act conf inactive
